Reference: ChEMBL document CHEMBL1121519, “Basic antiinflammatory compounds. N,N',N''-Trisubstituted guanidines” (J Med Chem, 1980)

Columns and labels:
[1] = Lethal dose in mice determined by Litchfield and Wilcoxon methods after peroral administration.; assay type: toxicity, organism-based; conditions: mouse, in vivo, po
Summary of the method: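 Median lethal dose found after oral dosing of mice, four mice per dose level, and calculated by the Litchfield–Wilcoxon method.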

Rattus norvegicus [2] = test: Tested for percent enhancement of carrageenan paw edema in rat, administered orally at a dose of one tenth of oral lethal dose in mice; assay type: functional
Summary of the method: (§1)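 1 h later, 0.1 mL of 1% carrageenan was injected into the right hind-paw plantar tissue. Paw swelling was measured by mercury-displacement plethysmometry 3 h after carrageenan, compared with controls.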

[3] = biological target: T1, Cyclooxygenase (Bos taurus) (UniProt O62664+O62698); test: Inhibition of prostaglandin synthetase in bovine seminal vesicle microsomes using Beckman liquid scintillation counter at 10 e-5 M; conditions: Microsome
[4] = Toxic score (3) was measured as lethal dose in orally administered mice; assay type: toxicity, organism-based; conditions: mouse, in vivo, po
Summary of the method: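 Score derived from mouse oral LD50 (Litchfield–Wilcoxon, four mice per dose), in mg/kg: >1000 = 3; 500-1000 = 2; <500 = 1.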

Rattus norvegicus [5] = species: Rattus norvegicus; test: Tested for inhibition in the rat paw injected with carrageenan.; assay type: functional; set-up: concentration or dose not given beside the values
Rattus norvegicus [6] = species: Rattus norvegicus; test: Tested for inhibition in the rat paw not injected with […].; assay type: functional; set-up: concentration or dose not given beside the values
Summary of the method: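 Adjuvant-induced arthritis, female Lewis rats, six per group: M. butyricum in mineral oil (3 mg/mL, 0.1 mL) injected into right hind paw plantar tissue. Daily oral dosing from adjuvant day to day 28, 10 or 5 (mg/kg)/day according to mouse oral LD50 (≥1000 or <1000 mg/kg). Injected and noninjected paw swelling read by mercury-displacement plethysmometry on day 28.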

Rattus norvegicus [7] = test: Percent inhibition of carrageenan paw edema in rat, administered orally at a dose of one tenth of oral lethal dose in mice; assay type: functional; summary of the method: as §1
Rattus norvegicus [8] = test: Total score is the sum of scores obtained in the adjuvant arthritis, acute toxicity, carrageenan edema, and prostaglandin synthetase assay; assay type: functional
Rattus norvegicus [9] = species: Rattus norvegicus; test: Average percent inhibition of the swelling of both injected and non injected paw was measured; […]; assay type: functional
Rattus norvegicus [10] = species: Rattus norvegicus; test: Average percent inhibition (arthritis score=3) of the swelling of both injected and non injected paw was measured; assay type: functional
Summary of the method: (§2)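 Adjuvant arthritis in inbred female Lewis rats, groups of six, acclimatized 2 weeks. Arthritis induced by injecting 0.1 mL M. butyricum in mineral oil (3 mg/mL) into right hind paw plantar tissue. Oral dosing daily from adjuvant day to day 28: 10 (mg/kg)/day if mouse oral LD50 ≥1000 mg/kg, else 5 (mg/kg)/day. Swelling of injected and noninjected paws measured day 28 by mercury-displacement plethysmometry; mean percent inhibition scored 0–3.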

Rattus norvegicus [11] = species: Rattus norvegicus; test: Tested for enhancement in the rat paw not injected with carrageenan.; assay type: functional
Rattus norvegicus [12] = species: Rattus norvegicus; test: Average percent inhibition (arthritis score=1) of the swelling of both injected and non injected paw was measured;values ranges from: […]-[…]; assay type: functional
[13] = biological target: T1, Cyclooxygenase (Bos taurus); test: Tested for Prostaglandin synthetase inhibition in Bovine seminal vesicle microsomes using Beckman liquid scintillation counter at 10 e-5 M; assay type: functional; conditions: Microsome
Rattus norvegicus [14] = species: Rattus norvegicus; test: Tested for enhancement in the rat paw injected with carrageenan.; assay type: functional
Rattus norvegicus [15] = species: Rattus norvegicus; test: Average percent inhibition (arthritis score=0) of the swelling of both injected and non injected paw was measured; assay type: functional; summary of the method: as §2
Rattus norvegicus [16] = species: Rattus norvegicus; test: Average percent inhibition (arthritis score)of the swelling of both injected and non injected paw was measured; assay type: functional; summary of the method: as §2

Structure (SMILES): Cc1cc(N/C(=N/C(C)(C)C)Nn2cnnc2)c2ccccc2n1
- LD50 [1]: > 1000 mg/kg
- Enhancement (Rattus norvegicus [2]): 9%

Structure (SMILES): Cc1cc(N/C(=N/C(C)(C)C)Nc2cccs2)c2ccccc2n1
- LD50 [1]: > 1000 mg/kg
- inhibition [3]: 37.2%
- LD50 [4]: > 1000 mg/kg
- Inhibition (Rattus norvegicus [5]): 16%
- Inhibition (Rattus norvegicus [6]): 26%
- Inhibition (Rattus norvegicus [7]): 73%
- Total score (Rattus norvegicus [8]): 8
- Inhibition (Rattus norvegicus [9]): 29%

Structure (SMILES): Cc1csc(/N=C(\Nc2cc(C)nc3ccccc23)NC(C)(C)C)n1
- LD50 [1]: 600 mg/kg
- inhibition [3]: 95.1%
- LD50 [4]: > 1000 mg/kg
- Inhibition (Rattus norvegicus [5]): 53%
- Inhibition (Rattus norvegicus [6]): 59%
- Inhibition (Rattus norvegicus [7]): 31%
- Total score (Rattus norvegicus [8]): 9
- Inhibition (Rattus norvegicus [10]): >=50%

Structure (SMILES): CCCCC/N=C(\Nc1nccs1)Nc1cc(C)nc2ccccc12
- LD50 [1]: 400 mg/kg
- inhibition [3]: -37%
- LD50 [4]: > 1000 mg/kg
- Inhibition (Rattus norvegicus [5]): 19%
- Inhibition (Rattus norvegicus [7]): 62%
- Total score (Rattus norvegicus [8]): 7
- Enhancement (Rattus norvegicus [11]): 4%
- Inhibition (Rattus norvegicus [12]): 29%

Structure (SMILES): CCOC(=O)c1cnc(/N=C(\Nc2cc(C)nc3ccccc23)NC2CCCCC2)s1
- LD50 [1]: > 1000 mg/kg
- inhibition [3]: 15.6%
- Enhancement (Rattus norvegicus [2]): 16%

Structure (SMILES): CC(C)(C)/N=C(/Nc1nccs1)Nc1cccc2ccccc12
- LD50 [1]: > 1000 mg/kg
- inhibition [3]: 6.9%
- Enhancement (Rattus norvegicus [2]): 19%

Structure (SMILES): CCCCCCCCCC/N=C(\Nc1nccs1)Nc1cc(C)nc2ccccc12
- LD50 [1]: > 1000 mg/kg
- inhibition [13]: 4.5%
- Inhibition (Rattus norvegicus [7]): 4%

Structure (SMILES): Cc1ccc2nc(C)cc(N/C(=N/C3CCCCC3)Nc3nccs3)c2c1
- LD50 [1]: > 1000 mg/kg
- inhibition [3]: 0.6%
- LD50 [4]: > 1000 mg/kg
- Inhibition (Rattus norvegicus [6]): 0%
- Inhibition (Rattus norvegicus [7]): 65%
- Total score (Rattus norvegicus [8]): 6
- Enhancement (Rattus norvegicus [14]): 21%
- Inhibition (Rattus norvegicus [15]): <10%

Structure (SMILES): Cc1cc(N/C(=N/C(C)(C)C)NC2NC=CS2)c2ccccc2n1 (stereo unspecified)
- LD50 [1]: 200 mg/kg
- inhibition [13]: 1.3%
- Inhibition (Rattus norvegicus [7]): 41%

Structure (SMILES): CC(C)(C)/N=C(\Nc1ccc2ccccc2c1)Nc1nccs1
- LD50 [1]: > 1000 mg/kg
- inhibition [3]: 1.7%
- Enhancement (Rattus norvegicus [2]): 17%

Structure (SMILES): CC(C)(C)/N=C(/Nc1nccs1)Nc1cccnc1Cl
- LD50 [1]: > 1000 mg/kg
- inhibition [13]: 10.1%
- Inhibition (Rattus norvegicus [7]): 19%

Structure (SMILES): CCOC(=O)c1csc(/N=C(\Nc2cc(C)nc3ccccc23)NC(C)(C)C)n1
- LD50 [1]: > 1000 mg/kg
- inhibition [3]: 71.8%
- Enhancement (Rattus norvegicus [2]): 36%

Structure (SMILES): Cc1cc(N/C(=N/C2CCCCC2)Nc2nc3ccccc3[nH]2)c2ccccc2n1
- LD50 [1]: > 1000 mg/kg
- inhibition [3]: 7.2%
- Enhancement (Rattus norvegicus [2]): 13%

Structure (SMILES): Cc1cc(N/C(=N\CC(C)(C)C)Nc2nccs2)c2ccccc2n1
- LD50 [1]: 600 mg/kg
- inhibition [3]: 31.1%
- Inhibition (Rattus norvegicus [5]): 31%
- Inhibition (Rattus norvegicus [6]): 29%
- Inhibition (Rattus norvegicus [7]): 66%
- Total score (Rattus norvegicus [8]): 7
- Inhibition (Rattus norvegicus [12]): 29%

Structure (SMILES): CC(C)(C)/N=C(\Nc1nccs1)Nc1ccnc2cc(Cl)ccc12
- LD50 [1]: > 1000 mg/kg
- inhibition [3]: 5.5%
- LD50 [4]: > 1000 mg/kg
- Inhibition (Rattus norvegicus [5]): 26%
- Inhibition (Rattus norvegicus [6]): 8%
- Inhibition (Rattus norvegicus [7]): 61%
- Total score (Rattus norvegicus [8]): 7

Structure (SMILES): CC(C)(C)/N=C(\Nc1nccs1)Nc1cc(C(F)(F)F)nc2ccccc12
- LD50 [1]: > 1000 mg/kg
- inhibition [3]: 75.4%
- LD50 [4]: > 1000 mg/kg
- Inhibition (Rattus norvegicus [6]): 2%
- Inhibition (Rattus norvegicus [7]): 28%
- Total score (Rattus norvegicus [8]): 7
- Enhancement (Rattus norvegicus [14]): 6%
- Inhibition (Rattus norvegicus [15]): <10%

Structure (SMILES): Cc1cc(N/C(=N/C2CCCCC2)Nc2nc3ccccc3s2)c2ccccc2n1
- LD50 [1]: > 1000 mg/kg
- inhibition [3]: 76.1%
- LD50 [4]: > 1000 mg/kg
- Inhibition (Rattus norvegicus [7]): 1%
- Total score (Rattus norvegicus [8]): 6
- Enhancement (Rattus norvegicus [14]): 7%
- Enhancement (Rattus norvegicus [11]): 4%
- Inhibition (Rattus norvegicus [15]): <10%

Structure (SMILES): CC(C)(C)/N=C(/Nc1nccs1)Nc1nccc2ccccc12
- LD50 [1]: > 1000 mg/kg
- inhibition [3]: 3.4%
- Inhibition (Rattus norvegicus [7]): 18%

Structure (SMILES): CC(C)(C)/N=C(/Nc1nccs1)Nc1cccc2ncccc12
- LD50 [1]: > 1000 mg/kg
- inhibition [3]: 9%
- Inhibition (Rattus norvegicus [7]): 21%

Structure (SMILES): CC(C)CC(C)(C)/N=C(\Nc1ccncc1)Nc1nccs1
- LD50 [1]: 800 mg/kg
- inhibition [3]: 1.1%
- Inhibition (Rattus norvegicus [7]): 22%

Structure (SMILES): CCCCC(CC)C/N=C(/Nc1nccs1)Nc1cc(C)nc2ccccc12 (stereo unspecified)
- LD50 [1]: > 1000 mg/kg
- inhibition [3]: 2.1%
- Inhibition (Rattus norvegicus [7]): 28%

Structure (SMILES): CC(C)(C)/N=C(\Nc1ccccc1)Nc1nccs1
- LD50 [1]: > 1000 mg/kg
- inhibition [3]: 6.4%
- Inhibition (Rattus norvegicus [7]): 24%

Structure (SMILES): Cc1cc(N/C(=N/C(C)(C)C)Nc2nc(C)c(C)s2)c2ccccc2n1
- LD50 [1]: > 1000 mg/kg
- inhibition [3]: 64.2%
- Inhibition (Rattus norvegicus [7]): 19%

Structure (SMILES): Cc1cc(N/C(=N/C2CCC(C)CC2)Nc2nccs2)c2ccccc2n1 (stereo unspecified)
- LD50 [1]: > 1000 mg/kg
- inhibition [3]: 12.6%
- Inhibition (Rattus norvegicus [7]): 39%

Structure (SMILES): CCC(C)/N=C(/Nc1nccs1)Nc1cc(C)nc2ccccc12 (stereo unspecified)
- LD50 [1]: 400 mg/kg
- inhibition [3]: 10.5%
- Inhibition (Rattus norvegicus [7]): 57%

Structure (SMILES): Cc1cc(N/C(=N/C2(C)CCCC2)Nc2nccs2)c2ccccc2n1
- LD50 [1]: 600 mg/kg
- inhibition [3]: 100%
- Inhibition (Rattus norvegicus [7]): 46%
- Total score (Rattus norvegicus [8]): 7

Structure (SMILES): Cc1nc2ccccc2cc1N/C(=N\C(C)(C)C)Nc1nccs1
- LD50 [1]: > 1000 mg/kg
- inhibition [3]: 2.3%
- Inhibition (Rattus norvegicus [7]): 24%

Structure (SMILES): Cc1nc2ccccc2c(N/C(=N/C2CCCCC2)Nc2nccs2)c1Cl
- LD50 [1]: > 1000 mg/kg
- inhibition [3]: 8.1%
- Inhibition (Rattus norvegicus [7]): 19%

Structure (SMILES): Cc1cc(N/C(=N/CC(C)C)Nc2nccs2)c2ccccc2n1
- LD50 [1]: 1000 mg/kg
- inhibition [3]: 18%
- Inhibition (Rattus norvegicus [7]): 57%

Structure (SMILES): CC(C)(C)/N=C(\Nc1nccs1)Nc1ccnc2ccccc12
- LD50 [1]: > 1000 mg/kg
- inhibition [3]: 23.8%
- Inhibition (Rattus norvegicus [7]): 29%

Structure (SMILES): Cc1cc(N/C(=N/C2CCCCC2)Nc2ncc(C(=O)O)s2)c2ccccc2n1
- LD50 [1]: > 1000 mg/kg
- inhibition [3]: 8.4%
- Inhibition (Rattus norvegicus [7]): 30%

Structure (SMILES): Cc1cc(N/C(=N/C2CCCCCC2)Nc2nccs2)c2ccccc2n1
- LD50 [1]: > 1000 mg/kg
- inhibition [3]: 34.8%
- Inhibition (Rattus norvegicus [7]): 19%

Structure (SMILES): Cc1cc(N/C(=N/CC2CCCCC2)Nc2nccs2)c2ccccc2n1
- LD50 [1]: > 1000 mg/kg
- inhibition [3]: 21%
- Inhibition (Rattus norvegicus [7]): 50%

Structure (SMILES): c1ccc2c(N/C(=N/C3CCCCC3)Nc3nccs3)ccnc2c1
- LD50 [1]: > 1000 mg/kg
- inhibition [3]: 21.2%
- Inhibition (Rattus norvegicus [7]): 46%

Structure (SMILES): Cc1ccc2cccc(N/C(=N\C(C)(C)C)Nc3nccs3)c2n1
- LD50 [1]: > 1000 mg/kg
- inhibition [3]: 7%
- Inhibition (Rattus norvegicus [7]): 4%

Structure (SMILES): Cc1cc(N/C(=N/C2CCCCC2)Nc2nc(C)c(C)s2)c2ccccc2n1
- LD50 [1]: > 1000 mg/kg
- inhibition [3]: 87.9%
- LD50 [4]: > 1000 mg/kg
- Inhibition (Rattus norvegicus [5]): 7%
- Inhibition (Rattus norvegicus [7]): 54%
- Total score (Rattus norvegicus [8]): 8
- Enhancement (Rattus norvegicus [11]): 63%
- Inhibition (Rattus norvegicus [16]): <10%
